From ChEMBL document CHEMBL1148741, “Synthesis and SAR investigations for novel melanin-concentrating hormone 1 receptor (MCH1) antagonists part 2: A hybrid strategy combining key fragments of HTS hits” (J Med Chem, 2007)
Calls of active or inactive are those of the source. The calls are words filed in the database; no cut-off is given here.

Columns and labels:
[1] = biological target: T1, Alpha-1A adrenergic receptor (Homo sapiens, UniProt P35348); assay: Displacement of [125I]HEAT from human recombinant adrenergic alpha-1A receptor
T1 sequence (P35348 whole entry): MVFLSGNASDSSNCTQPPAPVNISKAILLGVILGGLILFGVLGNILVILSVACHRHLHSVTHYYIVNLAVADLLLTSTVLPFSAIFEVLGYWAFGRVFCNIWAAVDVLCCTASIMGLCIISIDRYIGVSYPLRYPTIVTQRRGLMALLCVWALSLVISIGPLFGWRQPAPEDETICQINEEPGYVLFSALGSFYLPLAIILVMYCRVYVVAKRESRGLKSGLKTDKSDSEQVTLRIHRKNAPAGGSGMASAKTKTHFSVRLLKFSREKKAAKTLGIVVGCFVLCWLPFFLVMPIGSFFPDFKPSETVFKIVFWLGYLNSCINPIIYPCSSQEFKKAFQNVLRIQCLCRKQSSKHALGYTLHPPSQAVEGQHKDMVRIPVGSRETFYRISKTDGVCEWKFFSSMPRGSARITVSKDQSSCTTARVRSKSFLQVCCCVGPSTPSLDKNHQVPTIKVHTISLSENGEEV

D(2) dopamine receptor = D(2) dopamine receptor (Homo sapiens, UniProt P14416); assay: Displacement of [3H]spiperone from human recombinant dopamine D2 receptor
[2] = biological target: T2, Melanin-concentrating hormone receptor 1 (Rattus norvegicus, UniProt P97639); assay: Antagonist activity at rat MCH1 receptor expressed in HEK293 cells by FLIPR calcium mobility assay; type: functional, cell-based
[3] = biological target: T2, Melanin-concentrating hormone receptor 1; assay: Displacement of [3H]T-226296 from rat recombinant MCH1 receptor
[4] = Blood clearance in rat at 2 mg/kg, po and 1 mg/kg iv; type: ADME, organism-based; details: whole blood
Rattus norvegicus [5] = assay: Anxiolytic activity in rat assessed as social interaction time at 0.3 mg/kg, po after 1 hr relative to control
[6] = Volume of distribution at steady state in rat; type: ADME, organism-based; details: in vivo, read-out: Vss
[7] = Plasma clearance in rat at 2 mg/kg, po and 1 mg/kg iv; type: ADME, organism-based
Rattus norvegicus [8] = assay: Inhibition of MCH-stimulated water intake in rat at 2.5 mg/kg, po; type: functional, organism-based; set-up: dose 2.5 mg/kg
[9] = Drug level in brain at 10 mg/kg, po after 4 hrs; type: ADME, organism-based; set-up: dose 10 mg/kg, route oral; details: rat, read-out: Drug uptake
Summary of the method: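 Separate rat experiment: single 10 mg/kg oral dose, brain and plasma exposures measured 4 h after dosing (n = 2); brain level expressed in ng/g, also as brain/plasma ratio.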

[10] = Half life in rat at 2 mg/kg, po and 1 mg/kg iv; type: ADME, organism-based; details: in vivo
[11] = Ratio of drug level in brain to plasma in rat at 10 mg/kg, po; type: ADME, organism-based; set-up: dose 10 mg/kg, route oral
Summary of the method: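 Rats received a single oral dose in a study separate from the main PK study. Brain and plasma concentrations were measured 4 h after dosing (n = 2), and the ratio was taken as brain level over plasma level. The limit of quantitation was 2 ng/mL for plasma and 2 ng/g for brain.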

[12] = Bioavailability in rat at 2 mg/kg, po and 1 mg/kg iv; type: ADME, organism-based; details: in vivo
Rattus norvegicus [13] = assay: Inhibition of MCH-stimulated water intake in rat at 1 mg/kg, po; type: functional, organism-based; set-up: dose 1 mg/kg
Rattus norvegicus [14] = assay: Inhibition of MCH-stimulated water intake in rat at 10 mg/kg, po; type: functional, organism-based; set-up: dose 10 mg/kg

Sequence of D(2) dopamine receptor (P14416 whole entry): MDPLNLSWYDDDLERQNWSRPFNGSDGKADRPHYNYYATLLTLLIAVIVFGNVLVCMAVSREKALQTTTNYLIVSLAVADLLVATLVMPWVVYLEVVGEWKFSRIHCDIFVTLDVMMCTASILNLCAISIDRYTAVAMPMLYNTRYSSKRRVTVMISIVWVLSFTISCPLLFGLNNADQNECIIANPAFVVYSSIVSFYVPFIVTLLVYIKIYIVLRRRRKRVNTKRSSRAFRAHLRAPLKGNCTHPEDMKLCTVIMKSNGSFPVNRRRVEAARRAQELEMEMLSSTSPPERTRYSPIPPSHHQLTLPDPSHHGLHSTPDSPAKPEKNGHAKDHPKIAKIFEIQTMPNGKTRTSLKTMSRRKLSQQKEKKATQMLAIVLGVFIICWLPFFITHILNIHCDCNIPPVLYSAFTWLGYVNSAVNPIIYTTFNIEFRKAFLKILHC
T2 sequence (P97639 whole entry): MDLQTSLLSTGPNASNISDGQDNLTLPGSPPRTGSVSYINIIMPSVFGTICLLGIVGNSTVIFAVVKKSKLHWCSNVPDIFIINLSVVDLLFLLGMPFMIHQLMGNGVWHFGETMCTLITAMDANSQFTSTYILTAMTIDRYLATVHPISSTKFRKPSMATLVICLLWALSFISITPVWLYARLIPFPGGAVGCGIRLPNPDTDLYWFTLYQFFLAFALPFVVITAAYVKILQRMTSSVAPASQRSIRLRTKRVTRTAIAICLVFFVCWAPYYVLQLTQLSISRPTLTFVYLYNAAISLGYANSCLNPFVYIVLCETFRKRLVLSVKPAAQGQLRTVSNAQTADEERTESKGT

Row | Compound | Ki (D(2) dopamine receptor) [nM] | IC50 [2] [nM] | Ki [3] [nM] | other results
1 | Cc1ccc(C2CCN(Cc3ccc(Oc4ccc(F)c(F)c4)cc3)CC2)cc1NC(=O)C(C)C | 400 | 360 | 27 | Ki [1]: 1010 nM
2 | COc1ccc(Oc2cccc(CN3CCC(c4cccc(NC(=O)C(C)C)c4)CC3)c2)cc1 | 1000 |  |  | 
3 | Cc1ccc(NC(=O)C(C)C)cc1C1CCN(Cc2ccc(Oc3ccc(F)c(F)c3)cc2)CC1 | 7400 | 230 |  | clearance [4]: 55 mL/min/kg; Ki [1]: 180 nM; Time (Rattus norvegicus [5]): 81 s; Vd [6]: 29 L/kg; clearance [7]: 70 mL/min/kg; Activity (Rattus norvegicus [8]): Active; concentration at 4 h [9]: 184 ng/g; half-life [10]: 5.2 h; Kp [11]: 2.3; bioavailability [12]: 59%; Activity (Rattus norvegicus [13]): Active; Activity (Rattus norvegicus [14]): Active
4 | Cc1ccc(Oc2cccc(CN3CCC(c4cccc(NC(=O)C(C)C)c4)CC3)c2)cc1 | 1300 |  |  | 
5 | CC(C)C(=O)Nc1cccc(C2CCN(Cc3cccc(Oc4cc(Cl)cc(Cl)c4)c3)CC2)c1 |  | 1400 | 140 | 
6 | CC(C)C(=O)Nc1cccc(C2CCN(Cc3cccc(Oc4ccc(C(C)(C)C)cc4)c3)CC2)c1 |  |  | 540 | 
7 | COCC1=C(C(=O)OC)[C@H](c2ccc(F)c(F)c2)N(C(=O)NCCCN2CCC(c3cccc(NC(C)=O)c3)CC2)C(=O)N1 [SNAP-7941] | 2800 |  |  | Ki [1]: 40 nM
8 | CC(C)C(=O)Nc1cccc(C2CCN(Cc3cccc(Oc4ccc(Cl)cc4)c3)CC2)c1 |  | 2000 | 23 | 
9 | O=C(CCCN1CCC(O)(c2ccc(Cl)cc2)CC1)c1ccc(Cl)cc1 [CHLOROHALOPERIDOL] | 190 |  | 350 | Ki [1]: 150 nM
10 | CC(C)C(=O)Nc1cccc(C2CCN(Cc3ccc(Oc4ccc(Cl)c(Cl)c4)cc3)CC2)c1 | 2900 | 710 | 8.2 | Ki [1]: 34000 nM
11 | O=C(CCCN1CCC(c2cccc(NC(=O)C3CCCCC3)c2)CC1)c1ccc(Cl)cc1 |  |  | 200 | 
12 | CC(=O)Nc1cccc(C2CCN(CCCC(=O)c3ccccc3)CC2)c1 |  | 2700 | 350 | 
13 | O=C(Cc1ccccc1)Nc1cccc(C2CCN(CCCC(=O)c3ccc(Cl)cc3)CC2)c1 | 780 |  |  | 
14 | CC(C)C(=O)Nc1cccc(C2CCN(CCCC(=O)c3ccc(Cl)cc3)CC2)c1 | 610 | 72 | 5 | 
15 | CC(=O)Nc1cccc(C2CCN(CCCC(=O)c3ccc(C)c(C)c3)CC2)c1 |  | 1300 | 100 | 
16 | CC(=O)Nc1cccc(C2CCN(CCCC(=O)c3ccc(Cl)cc3)CC2)c1 | 1400 | 570 | 70 | 

Further lines, with some results ahead:

Row | Ki (D(2) dopamine receptor) [nM] | IC50 [2] [nM] | Ki [3] [nM] | Compound | other results
17 | 470 |  |  | CC(C)C(=O)Nc1cccc(C2CCN(Cc3ccc(Oc4ccc(F)c(F)c4)cc3)CC2)c1 | Ki [1]: 200 nM
18 | 1400 | 720 |  | COc1ccc(Oc2ccc(CN3CCC(c4cccc(NC(=O)C(C)C)c4)CC3)cc2)cc1 | 
19 | 110 | 350 | 5.3 | CC(C)C(=O)Nc1cccc(C2CCN(Cc3ccc(Oc4ccc(Cl)cc4)cc3)CC2)c1 | 
20 |  | 5400 |  | CC(C)C(=O)Nc1cccc(C2CCN(Cc3cccc(Oc4cccc(C(F)(F)F)c4)c3)CC2)c1 | 
21 |  | > 10000 | 490 | CC(=O)Nc1cccc(C2CCN(CCCC(=O)c3ccc(Oc4ccccc4)cc3)CC2)c1 | 
22 | 120 | 320 | 10 | CC(C)C(=O)Nc1cccc(C2CCN(Cc3ccc(Oc4ccccc4)cc3)CC2)c1 | 
23 |  | 2400 |  | CC(=O)Nc1cccc(C2CCN(CCCC(=O)c3ccc(C)cc3)CC2)c1 | 
24 |  | 2600 | 18 | CC(C)C(=O)Nc1cccc(C2CCN(Cc3cccc(Oc4ccc(Cl)c(Cl)c4)c3)CC2)c1 | 
